Article PMC7725269 (ACS biomaterials science & engineering, 2019)

Tests used:
T47D cells = test: Annexin V apoptosis flow cytometry; assay type: cell-based; settings: 1 μM PA 1 or equivalent paclitaxel
human recombinant DR5 = human recombinant DR5 (Homo sapiens, UniProt O14763); test: Surface plasmon resonance against immobilized DR5; assay type: binding; settings: SPR, immobilized DR5, running buffer pH 7.0
In short: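 About 2000 RU of recombinant human DR5 was EDC/NHS-coupled to a dextran chip from 10 ug/mL in 15 mM Na acetate pH 5.6, then ethanolamine-capped. Running buffer was 10 mM phosphate, 150 mM NaCl, 3 mM EDTA, 0.01% Tween 20. Analytes were quantified by A280 and tested at 62 nM targeting PA. Association was 8 min and dissociation 10 min at 30 uL/min, with 25 mM HCl 30 s regeneration.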

Sequence of human recombinant DR5 (O14763 56-440): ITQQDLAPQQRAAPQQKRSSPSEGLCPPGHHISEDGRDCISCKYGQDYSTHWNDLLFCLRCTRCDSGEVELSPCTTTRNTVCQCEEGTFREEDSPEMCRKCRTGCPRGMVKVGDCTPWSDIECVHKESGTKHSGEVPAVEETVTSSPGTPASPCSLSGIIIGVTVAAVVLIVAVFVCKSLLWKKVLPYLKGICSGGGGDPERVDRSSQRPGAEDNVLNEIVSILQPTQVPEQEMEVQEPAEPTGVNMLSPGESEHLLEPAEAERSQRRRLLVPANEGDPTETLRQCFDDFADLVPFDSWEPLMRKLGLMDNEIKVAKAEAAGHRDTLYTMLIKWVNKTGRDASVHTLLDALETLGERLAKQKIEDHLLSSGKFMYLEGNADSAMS

CC(=O)O[C@H]1C(=O)[C@@]2(C)[C@H]([C@H](OC(=O)c3ccccc3)[C@]3(O)C[C@H](OC(=O)[C@H](O)[C@@H](NC(=O)c4ccccc4)c4ccccc4)C(C)=C1C3(C)C)[C@]1(OC(C)=O)CO[C@@H]1C[C@@H]2O [Paclitaxel, paclitaxel]
Annexin V binding / cell death (in words) (T47D cells): statistically significant increase in annexin V binding

PEG2000-E2A6K(C12) [PA 4]
Binding to DR5 (in words) (human recombinant DR5): did not show any binding
